Reference: ChEMBL document CHEMBL1255255, “Highly variable penicillin resistance determinants PBP 2x, PBP 2b, and PBP 1a in isolates of two Streptococcus pneumoniae clonal groups, Poland 23F-16 and Poland 6B-20” (2008)
Positions count from the first letter of the chain named. Values after ≈ are worked out from the molar mass of the structure shown. Active and inactive are the calls of the source. No cut-off for these calls is given here.

Columns and labels:
Streptococcus pneumoniae [1] = test: Antimicrobial activity against Streptococcus pneumoniae isolate 657 obtained from sputum of patient; format: functional
Streptococcus pneumoniae [2] = test: Antimicrobial activity against Streptococcus pneumoniae isolate 4134 obtained from sputum of patient; format: functional
Streptococcus pneumoniae [3] = test: Antimicrobial activity against Streptococcus pneumoniae ATCC BAA-343; format: functional
Streptococcus pneumoniae [4] = test: Antimicrobial activity against Streptococcus pneumoniae isolate k-421 obtained from ear of patient; format: functional
Streptococcus pneumoniae [5] = test: Antimicrobial activity against Streptococcus pneumoniae isolate k-637 obtained from CSF of patient; format: functional
Streptococcus pneumoniae [6] = test: Antimicrobial activity against Streptococcus pneumoniae isolate k-598 obtained from bronchoalveolar lavage fluid of patient; format: functional; conditions: Lung
Streptococcus pneumoniae [7] = test: Antimicrobial activity against Streptococcus pneumoniae isolate 187 obtained from bronchoalveolar lavage fluid of patient; format: functional; conditions: isolate 187, Lung
Streptococcus pneumoniae [8] = test: Antimicrobial activity against Streptococcus pneumoniae isolate k-585 obtained from bronchoalveolar lavage fluid of patient; format: functional; conditions: isolate k-585, Lung
Streptococcus pneumoniae [9] = test: Antimicrobial activity against Streptococcus pneumoniae ATCC BAA-612; format: functional
Streptococcus pneumoniae [10] = test: Antimicrobial activity against Streptococcus pneumoniae isolate 2907 obtained from sinusitis of patient; format: functional
Streptococcus pneumoniae [11] = test: Antimicrobial activity against Streptococcus pneumoniae isolate 2904 obtained from blood of patient; format: functional
Streptococcus pneumoniae [12] = test: Antimicrobial activity against Streptococcus pneumoniae isolate 40 obtained from blood of patient; format: functional
Streptococcus pneumoniae [13] = test: Antimicrobial activity against Streptococcus pneumoniae isolate 909 obtained from bronchoalveolar lavage fluid of patient; format: functional; conditions: isolate 909, Lung
[14] = target: T1, Penicillin-binding protein 2X (Streptococcus pneumoniae R6) (UniProt P59676); test: Binding affinity to PBP 2x in Streptococcus pneumoniae R6 at 1.1 ng/ml to 1.1 ug /ml
T1 sequence (whole entry): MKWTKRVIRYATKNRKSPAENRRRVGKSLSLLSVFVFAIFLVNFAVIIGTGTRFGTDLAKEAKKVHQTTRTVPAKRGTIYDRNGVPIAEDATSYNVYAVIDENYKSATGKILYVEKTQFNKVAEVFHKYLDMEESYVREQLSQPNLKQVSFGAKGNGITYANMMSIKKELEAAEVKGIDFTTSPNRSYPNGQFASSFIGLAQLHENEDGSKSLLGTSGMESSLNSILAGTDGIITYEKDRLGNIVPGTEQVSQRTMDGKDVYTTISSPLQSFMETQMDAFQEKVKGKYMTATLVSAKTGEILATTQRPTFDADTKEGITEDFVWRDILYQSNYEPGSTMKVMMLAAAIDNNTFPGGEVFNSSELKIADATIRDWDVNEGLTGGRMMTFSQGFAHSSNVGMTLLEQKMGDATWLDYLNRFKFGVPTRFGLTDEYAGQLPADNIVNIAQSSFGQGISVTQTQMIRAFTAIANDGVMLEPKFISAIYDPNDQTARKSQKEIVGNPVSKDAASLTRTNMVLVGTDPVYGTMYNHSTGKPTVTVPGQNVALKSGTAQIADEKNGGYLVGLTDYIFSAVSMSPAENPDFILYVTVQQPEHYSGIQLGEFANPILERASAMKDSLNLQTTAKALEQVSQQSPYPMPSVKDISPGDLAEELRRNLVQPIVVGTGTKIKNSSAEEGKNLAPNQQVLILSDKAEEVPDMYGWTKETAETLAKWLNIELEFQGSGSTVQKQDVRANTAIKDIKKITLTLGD
Method in brief: (§1)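 Cells grown at 37°C without aeration in C medium with 0.2% yeast extract, monitored by nephelometry, harvested at 80 to 100 nephelometry units and resuspended in 20 mM sodium phosphate (pH 7.2) with 0.2% Triton X-100. Lysate aliquots labeled with decreasing Bocillin FL (1.1, 0.36, 0.11, 0.036 μg/ml, onward) for 30 min at 37°C. PBPs were resolved by SDS-PAGE (7.5% resolving gel) and read by fluorescence imaging.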

[15] = target: T2, Penicillin-binding protein 2x (Streptococcus pneumoniae serotype 4 (strain ATCC BAA-334 / TIGR4)) (UniProt P14677); test: Binding affinity to PBP 2x in Streptococcus pneumoniae isolate k-421 at 1.1 ng/ml to 1.1 ug /ml; method in brief: as §1
T2 sequence (whole entry): T1 sequence (whole entry) with M385T

[16] = target: T2, Penicillin-binding protein 2x (Streptococcus pneumoniae serotype 4 (strain ATCC BAA-334 / TIGR4)); test: Binding affinity to PBP 2x in Streptococcus pneumoniae isolate 909 at 1.1 ng/ml to 1.1 ug /ml; method in brief: as §1
[17] = target: T3, Penicillin-binding protein 1A (Streptococcus pneumoniae serotype 4 (strain ATCC BAA-334 / TIGR4)) (UniProt Q04707); test: Binding affinity to PBP 1a in Streptococcus pneumoniae isolate k-637 at 1.1 ng/ml to 1.1 ug /ml; method in brief: as §1
T3 sequence (whole entry): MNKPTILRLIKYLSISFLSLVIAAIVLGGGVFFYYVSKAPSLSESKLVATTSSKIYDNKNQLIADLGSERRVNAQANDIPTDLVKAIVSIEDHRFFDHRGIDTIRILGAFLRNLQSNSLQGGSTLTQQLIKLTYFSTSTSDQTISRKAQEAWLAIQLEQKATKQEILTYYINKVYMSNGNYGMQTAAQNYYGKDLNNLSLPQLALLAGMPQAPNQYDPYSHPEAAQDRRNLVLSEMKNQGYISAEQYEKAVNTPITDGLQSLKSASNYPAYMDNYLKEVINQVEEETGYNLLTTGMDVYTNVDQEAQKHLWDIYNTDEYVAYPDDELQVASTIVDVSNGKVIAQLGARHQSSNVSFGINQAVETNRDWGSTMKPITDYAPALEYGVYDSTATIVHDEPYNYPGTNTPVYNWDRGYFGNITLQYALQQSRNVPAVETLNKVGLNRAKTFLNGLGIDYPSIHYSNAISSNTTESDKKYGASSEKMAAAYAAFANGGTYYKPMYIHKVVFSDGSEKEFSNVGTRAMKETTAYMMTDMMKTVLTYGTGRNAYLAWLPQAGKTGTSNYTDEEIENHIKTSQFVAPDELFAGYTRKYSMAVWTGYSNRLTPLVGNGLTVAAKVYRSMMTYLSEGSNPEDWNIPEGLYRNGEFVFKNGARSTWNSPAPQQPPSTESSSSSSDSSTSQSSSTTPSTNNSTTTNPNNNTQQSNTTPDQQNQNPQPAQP

Row | Activity [14] | Activity [15] | Activity [16] | Activity [17] | SMILES | MIC (Streptococcus pneumoniae [1]) | MIC (Streptococcus pneumoniae [2]) | MIC (Streptococcus pneumoniae [3]) | MIC (Streptococcus pneumoniae [4]) | MIC (Streptococcus pneumoniae [5]) | MIC (Streptococcus pneumoniae [6]) | MIC (Streptococcus pneumoniae [7]) | MIC (Streptococcus pneumoniae [8]) | MIC (Streptococcus pneumoniae [9]) | MIC (Streptococcus pneumoniae [10]) | MIC (Streptococcus pneumoniae [11]) | MIC (Streptococcus pneumoniae [12]) | MIC (Streptococcus pneumoniae [13])
1 |  |  |  |  | C[C@@H](O)[C@H]1C(=O)N2C(C(=O)O)=C(S[C@@H]3CN[C@H](C(=O)N(C)C)C3)[C@H](C)[C@H]12 [MEROPENEM] | 0.06 µg/mL (≈ 0.156 µM) | 0.25 µg/mL (≈ 0.652 µM) | 0.5 µg/mL (≈ 1.3 µM) | 0.25 µg/mL (≈ 0.652 µM) | 0.5 µg/mL (≈ 1.3 µM) | 0.5 µg/mL (≈ 1.3 µM) | 0.5 µg/mL (≈ 1.3 µM) | 0.25 µg/mL (≈ 0.652 µM) | 0.06 µg/mL (≈ 0.156 µM) | 0.12 µg/mL (≈ 0.313 µM) | 0.5 µg/mL (≈ 1.3 µM) | 0.5 µg/mL (≈ 1.3 µM) | 0.25 µg/mL (≈ 0.652 µM)
2 |  |  |  |  | CO/N=C(\C(=O)N[C@@H]1C(=O)N2C(C(=O)O)=C(COC(C)=O)CS[C@H]12)c1csc(N)n1 [CEFOTAXIME] | 0.06 µg/mL (≈ 0.132 µM) | 0.5 µg/mL (≈ 1.1 µM) | 4 µg/mL (≈ 8.78 µM) | 2 µg/mL (≈ 4.39 µM) | 1 µg/mL (≈ 2.2 µM) | 16 µg/mL (≈ 35.1 µM) | 8 µg/mL (≈ 17.6 µM) | 1 µg/mL (≈ 2.2 µM) | 0.06 µg/mL (≈ 0.132 µM) | 0.25 µg/mL (≈ 0.549 µM) | 4 µg/mL (≈ 8.78 µM) | 4 µg/mL (≈ 8.78 µM) | 2 µg/mL (≈ 4.39 µM)
3 |  |  |  |  | CO/N=C(\C(=O)N[C@@H]1C(=O)N2C(C(=O)O)=C(CSc3nc(=O)c(O)nn3C)CS[C@H]12)c1csc(N)n1 [CEFTRIAXONE] | 0.06 µg/mL (≈ 0.108 µM) | 0.25 µg/mL (≈ 0.451 µM) | 4 µg/mL (≈ 7.21 µM) | 1 µg/mL (≈ 1.8 µM) | 0.5 µg/mL (≈ 0.902 µM) | 4 µg/mL (≈ 7.21 µM) | 4 µg/mL (≈ 7.21 µM) | 0.25 µg/mL (≈ 0.451 µM) | 0.06 µg/mL (≈ 0.108 µM) | 0.25 µg/mL (≈ 0.451 µM) | 2 µg/mL (≈ 3.61 µM) | 4 µg/mL (≈ 7.21 µM) | 1 µg/mL (≈ 1.8 µM)
4 |  |  |  |  | CO/N=C(\C(=O)N[C@@H]1C(=O)N2C(C(=O)O)=C(COC(N)=O)CS[C@H]12)c1ccco1 [CEFUROXIME] | 0.12 µg/mL (≈ 0.283 µM) | 2 µg/mL (≈ 4.71 µM) | 8 µg/mL (≈ 18.9 µM) | 2 µg/mL (≈ 4.71 µM) | 4 µg/mL (≈ 9.43 µM) | > 32 µg/mL | > 32 µg/mL | 2 µg/mL (≈ 4.71 µM) | 0.12 µg/mL (≈ 0.283 µM) | 0.25 µg/mL (≈ 0.589 µM) | 16 µg/mL (≈ 37.7 µM) | 32 µg/mL (≈ 75.4 µM) | 8 µg/mL (≈ 18.9 µM)
5 | inactive | inactive | inactive | Active | Cc1cc(C)n2c1C=C1C=CC(CCC(=O)Nc3ccc(OCC(=O)N[C@@H]4C(=O)N5[C@@H]4SC(C)(C)[C@@H]5C(=O)O)cc3)=[N+]1[B-]2(F)F |  |  |  |  |  |  |  |  |  |  |  |  | 
6 |  |  |  |  | CC1(C)S[C@@H]2[C@H](NC(=O)Cc3ccccc3)C(=O)N2[C@H]1C(=O)O [PENICILLIN G] | 0.12 µg/mL (≈ 0.359 µM) | 2 µg/mL (≈ 5.98 µM) | 8 µg/mL (≈ 23.9 µM) | 2 µg/mL (≈ 5.98 µM) | 8 µg/mL (≈ 23.9 µM) | 8 µg/mL (≈ 23.9 µM) | 8 µg/mL (≈ 23.9 µM) | 4 µg/mL (≈ 12 µM) | 0.12 µg/mL (≈ 0.359 µM) | 0.5 µg/mL (≈ 1.5 µM) | 4 µg/mL (≈ 12 µM) | 8 µg/mL (≈ 23.9 µM) | 4 µg/mL (≈ 12 µM)
7 |  |  |  |  | CC1(C)S[C@@H]2[C@H](NC(=O)[C@H](N)c3ccc(O)cc3)C(=O)N2[C@H]1C(=O)O [AMOXICILLIN] | 0.06 µg/mL (≈ 0.164 µM) | 1 µg/mL (≈ 2.74 µM) | 2 µg/mL (≈ 5.47 µM) | 2 µg/mL (≈ 5.47 µM) | 2 µg/mL (≈ 5.47 µM) | 16 µg/mL (≈ 43.8 µM) | 16 µg/mL (≈ 43.8 µM) | 4 µg/mL (≈ 10.9 µM) | 0.12 µg/mL (≈ 0.328 µM) | 0.25 µg/mL (≈ 0.684 µM) | 2 µg/mL (≈ 5.47 µM) | 8 µg/mL (≈ 21.9 µM) | 8 µg/mL (≈ 21.9 µM)
8 |  |  |  |  | CO/N=C(\C(=O)N[C@@H]1C(=O)N2C(C(=O)[O-])=C(C[N+]3(C)CCCC3)CS[C@H]12)c1csc(N)n1 [CEFEPIME] | 0.06 µg/mL (≈ 0.125 µM) | 1 µg/mL (≈ 2.08 µM) | 4 µg/mL (≈ 8.32 µM) | 1 µg/mL (≈ 2.08 µM) | 2 µg/mL (≈ 4.16 µM) | 8 µg/mL (≈ 16.6 µM) | 2 µg/mL (≈ 4.16 µM) | 1 µg/mL (≈ 2.08 µM) | 0.25 µg/mL (≈ 0.52 µM) | 0.25 µg/mL (≈ 0.52 µM) | 1 µg/mL (≈ 2.08 µM) | 1 µg/mL (≈ 2.08 µM) | 1 µg/mL (≈ 2.08 µM)
